Tests used:
[1] = organism: Homo sapiens; assay: Bronchorelaxing effect in leukotriene D4-contracted human lung small airways model assessed as remaining contraction at 10 uM relative to control; type: functional
How it was run: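 Human small airways (0.5–1.5 mm diameter) from lobectomy tissue, stretched to 1.2 mN and accepted when two control LTD4 contractions differed by under 10%. Test substance at 10 µM was present for one whole cycle: 1 h LTD4-free PSS, then 30 min with 10 nM LTD4. The contraction was compared with the preceding one and given as % remaining, mean ± SEM. Paired preparations per chamber were averaged.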

[2] = organism: Homo sapiens; assay: Bronchorelaxing effect in leukotriene D4-contracted small human lung small airways model assessed as remaining contraction at 1 uM after 3 hrs relative to control
[3] = organism: Homo sapiens; assay: Bronchorelaxing effect in leukotriene D4-contracted small human lung small airways model assessed as remaining contraction at 1 uM after 6 hrs relative to control
[4] = organism: Homo sapiens; assay: Bronchorelaxing effect in leukotriene D4-contracted small human lung small airways model assessed as remaining contraction at 1 uM after 1.5 hrs relative to control
[5] = organism: Homo sapiens; assay: Bronchorelaxing effect in leukotriene D4-contracted small human lung small airways model assessed as remaining contraction at 1 uM after 4.5 hrs relative to control

## Oc1c(O)c(Cl)c2c(c1Cl)CCN(C(=S)NCCCc1ccccc1)C2
[1]
  Activity: 11%

## CC(C)(C)c1ccc(CCNC(=S)N2CCCc3cc(O)c(O)cc3C2)cc1
[1]
  Activity: 80%

## Oc1cc2c(cc1O)CN(C(=S)NCc1ccc(Cl)cc1)CCC2
[1]
  Activity: 70%

## Oc1c(O)c(Cl)c2c(c1Cl)CCN(C(=S)NCc1ccccc1)C2
[1]
  Activity: 10%

## Oc1c(O)c(Cl)c2c(c1Cl)CCN(C(=S)NCc1ccc(Cl)cc1)C2
[1]
  Activity: 19%

## O=C(NCCc1ccc(Cl)cc1)c1ccc2cc(O)ccc2c1
[1]
  Activity: 90%

## Oc1c(O)c(Cl)c2c(c1Cl)CCN(C(=S)NCCc1cccnc1)C2
[1]
  Activity: 30%

## Oc1cc2c(cc1O)CN(C(=S)NCCCc1ccccc1)CCC2
[1]
  Activity: 84%

## O=C(NCCc1ccc(Cl)cc1)N1CCc2c(Cl)c(O)c(O)c(Cl)c2C1
[1]
  Activity: 16%
[2]
  Activity: 81%
[3]
  Activity: 71%
[4]
  Activity: 91%
[5]
  Activity: 78%

## CCCCCCCCNC(=S)N1CCc2c(Cl)c(O)c(O)c(Cl)c2C1
[1]
  Activity: 69%

## Oc1cc2c(cc1O)CN(C(=S)NCCc1ccccc1Cl)CCC2
[1]
  Activity: 56%

## Oc1cc2c(cc1O)CN(C(=S)NCCc1ccc(F)cc1)CCC2
[1]
  Activity: 68%

## Oc1cc2c(cc1O)CN(C(=S)NCCc1ccccc1)CCC2
[1]
  Activity: 71%

## O=C(NCCc1ccc(Cl)cc1)N1CCCc2cc(O)c(O)cc2C1
[1]
  Activity: 73%

## Oc1ccc(CCNC(=S)N2CCc3c(Cl)c(O)c(O)c(Cl)c3C2)cc1
[1]
  Activity: 22%

## CCCCCCCCNC(=S)N1CCCc2cc(O)c(O)cc2C1
[1]
  Activity: 69%

## CC(C)(C)c1ccc(CCNC(=S)N2CCc3c(Cl)c(O)c(O)c(Cl)c3C2)cc1
[1]
  Activity: 69%

## O=C(CCCc1ccc(Cl)cc1)N1CCc2cc(O)c(O)cc2C1
[1]
  Activity: 47%

## Oc1c(O)c(Cl)c2c(c1Cl)CCN(C(=S)NCCc1cccc(Cl)c1)C2
[1]
  Activity: 27%

## O=C(NCCc1ccc(Cl)cc1)N1CCc2cc(O)c(O)cc2C1
[1]
  Activity: 69%

## Oc1c(O)c(Cl)c2c(c1Cl)CCN(C(=S)NCCc1ccccc1Cl)C2
[1]
  Activity: 10%

## O=C(NCCc1ccc(Cl)cc1)C1CCc2cc(O)ccc2C1 (centres undefined)
[1]
  Activity: 78%

## O=C(CCCc1ccc(Cl)cc1)N1CCCc2cc(O)c(O)cc2C1
[1]
  Activity: 54%

## Oc1cc2c(cc1O)CN(C(=S)NCCc1ccc(Br)cc1)CCC2
[1]
  Activity: 67%

## Oc1c(O)c(Cl)c2c(c1Cl)CCN(C(=S)NCCc1ccc(Br)cc1)C2
[1]
  Activity: 17%

## Oc1c(O)c(Cl)c2c(c1Cl)CCN(C(=S)NCCc1ccc(F)cc1)C2
[1]
  Activity: 6%

## Oc1cc2c(cc1O)CN(C(=S)NCCc1cccc(Cl)c1)CCC2
[1]
  Activity: 76%

## Oc1c(O)c(Cl)c2c(c1Cl)CCN(C(=S)NCCc1ccc(Cl)cc1)C2
[1]
  Activity: 14%
[2]
  Activity: 57%
[3]
  Activity: 32%
[4]
  Activity: 79%
[5]
  Activity: 44%

## O=C(CCCc1ccc(Cl)cc1)N1CCc2c(Cl)c(O)c(O)c(Cl)c2C1
[1]
  Activity: 16%
[2]
  Activity: 65%
[3]
  Activity: 45%
[4]
  Activity: 80%
[5]
  Activity: 55%

## Oc1c(O)c(Cl)c2c(c1Cl)CCN(C(=S)NCCc1ccccc1)C2
[1]
  Activity: 8%

## Oc1c(O)c(Cl)c2c(c1Cl)CCN(C(=S)NCCc1ccncc1)C2
[1]
  Activity: 33%

## Oc1c(O)c(Cl)c2c(c1Cl)CCN(C(=S)NCCc1ccccn1)C2
[1]
  Activity: 26%
